ChEMBL document CHEMBL1143667, “Synthesis and pharmacological evaluation of 6,7-indolo/thiazolo-morphinans--further SAR of levorphanol” (J Med Chem, 2007)
pEC50, pIC50, pKi: −log10 of the molar value. Active and inactive are the calls of the source. No cut-off for these calls is given here.

Key:
Mu-type opioid receptor [1] = molecular target: T1, Mu-type opioid receptor (Homo sapiens, UniProt P35372); experiment: Displacement of [3H]DAMGO from human mu opioid receptor expressed in CHO membrane; assay type: cell membranes
T1 sequence (P35372 whole entry): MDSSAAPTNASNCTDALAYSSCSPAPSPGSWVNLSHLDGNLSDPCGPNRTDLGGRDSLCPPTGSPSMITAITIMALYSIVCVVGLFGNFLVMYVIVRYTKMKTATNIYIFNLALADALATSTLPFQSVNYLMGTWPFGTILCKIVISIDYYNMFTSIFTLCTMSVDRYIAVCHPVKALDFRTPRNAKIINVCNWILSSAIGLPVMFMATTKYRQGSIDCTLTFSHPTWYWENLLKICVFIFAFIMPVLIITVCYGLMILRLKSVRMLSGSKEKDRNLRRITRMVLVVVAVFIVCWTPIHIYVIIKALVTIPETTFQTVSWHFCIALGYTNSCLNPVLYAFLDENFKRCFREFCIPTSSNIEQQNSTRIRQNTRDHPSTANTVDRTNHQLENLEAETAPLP
How it was run: (§1)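 CHO membranes (0.5 mg protein/sample) incubated 60 min at 25 °C with [3H]DAMGO (µ) or [3H]U69,593 (κ) and 12 compound concentrations in 1 mL 50 mM Tris-HCl, pH 7.5. Nonspecific binding with 10 µM naloxone. Mean ± SEM of three experiments in triplicate.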

[2] = molecular target: T2, Delta-type opioid receptor (Homo sapiens, UniProt P41143); experiment: Displacement of [3H]naltrindole from human delta opioid receptor expressed in CHO membrane; assay type: cell membranes
T2 sequence (P41143 whole entry): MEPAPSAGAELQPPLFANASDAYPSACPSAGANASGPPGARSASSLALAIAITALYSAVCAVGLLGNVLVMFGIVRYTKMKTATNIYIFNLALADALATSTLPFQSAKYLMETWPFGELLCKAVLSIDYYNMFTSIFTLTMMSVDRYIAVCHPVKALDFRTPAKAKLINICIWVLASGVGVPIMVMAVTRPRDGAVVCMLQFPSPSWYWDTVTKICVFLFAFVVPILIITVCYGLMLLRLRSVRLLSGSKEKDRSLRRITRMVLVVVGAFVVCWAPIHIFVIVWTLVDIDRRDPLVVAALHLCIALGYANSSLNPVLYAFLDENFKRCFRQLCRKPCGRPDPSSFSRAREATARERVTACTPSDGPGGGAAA
How it was run: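 CHO membranes (0.5 mg protein/sample) incubated at 25 °C with δ-specific radioligand and 12 compound concentrations in 1 mL 50 mM Tris-HCl, pH 7.5; nonspecific binding with 10 µM naloxone. Three experiments in triplicate.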

[3] = molecular target: T3, Kappa-type opioid receptor (Homo sapiens, UniProt P41145); experiment: Displacement of [3H]U-69593 from human kappa opioid receptor expressed in CHO membrane; assay type: cell membranes; how it was run: as §1
T3 sequence (P41145 whole entry): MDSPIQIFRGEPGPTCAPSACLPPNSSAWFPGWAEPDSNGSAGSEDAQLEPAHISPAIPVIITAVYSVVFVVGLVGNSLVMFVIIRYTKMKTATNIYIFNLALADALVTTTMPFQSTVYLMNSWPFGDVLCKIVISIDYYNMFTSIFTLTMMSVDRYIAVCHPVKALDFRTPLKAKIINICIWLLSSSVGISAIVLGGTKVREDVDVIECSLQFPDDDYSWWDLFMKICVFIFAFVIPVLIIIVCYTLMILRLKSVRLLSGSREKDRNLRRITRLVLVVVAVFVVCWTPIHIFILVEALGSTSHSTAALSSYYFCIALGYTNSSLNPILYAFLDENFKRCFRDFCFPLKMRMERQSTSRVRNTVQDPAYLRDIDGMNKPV

[4] = molecular target: Opioid receptors; mu & kappa (Homo sapiens) (UniProt P41145+P35372); experiment: Selectivity for human kappa opioid receptor over human mu opioid receptor; assay type: protein assay
Sequence of Opioid receptors; mu & kappa (Homo sapiens) (P35372 whole entry, looked up): as the sequence (P35372 whole entry) above
Sequence of Opioid receptors; mu & kappa (Homo sapiens) (P41145 whole entry, looked up): as the sequence (P41145 whole entry) above

[5] = molecular target: Opioid receptors; delta & kappa (Homo sapiens) (UniProt P41145+P41143); experiment: Selectivity for human kappa opioid receptor over human delta opioid receptor; assay type: protein assay
Sequence of Opioid receptors; delta & kappa (Homo sapiens) (P41143 whole entry, looked up): as the sequence (P41143 whole entry) above
Sequence of Opioid receptors; delta & kappa (Homo sapiens) (P41145 whole entry, looked up): as the sequence (P41145 whole entry) above

[6] = molecular target: T2, Delta-type opioid receptor; experiment: Agonist activity at human delta opioid receptor expressed in CHO membrane assessed as stimulation of [35S]GTP-gamma-S binding; assay type: functional, cell membranes
[7] = molecular target: T2, Delta-type opioid receptor; experiment: Antagonist activity at human delta opioid receptor expressed in CHO membrane assessed as inhibition of SNC80-induced [35S]GTPgammaS binding; assay type: functional, cell membranes
Mu-type opioid receptor [8] = molecular target: T1, Mu-type opioid receptor; experiment: Agonist activity at human mu opioid receptor expressed in CHO membrane assessed as stimulation of [35S]GTPgammaS binding; assay type: functional, cell membranes
How it was run: (§2)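 Membranes from CHO cells stably expressing human κ (15 µg protein/tube) or µ (7.5 µg/tube) receptor; 12 agonist concentrations, 60 min at 30 °C in Tris-HCl/MgCl2/NaCl/EGTA buffer pH 7.4 with 3 µM GDP and [35S]GTPγS (0.8 nM). Nonspecific binding with 10 µM unlabeled GTPγS; filtration, scintillation counting. Stimulation as % over basal; at least three experiments in triplicate.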

Mu-type opioid receptor [9] = molecular target: T1, Mu-type opioid receptor; experiment: Antagonist activity at human mu opioid receptor expressed in CHO membrane assessed as inhibition of DAMGO-induced [35S]GTP-gamma-S binding; assay type: functional, cell membranes
How it was run: (§3)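 Antagonism measured in CHO membranes expressing κ receptor with 100 nM U50,488, or µ receptor with 200 nM DAMGO, plus test compound and 0.8 nM [35S]GTPγS, 3 µM GDP. Filtration and scintillation readout; IC50 and Imax from three experiments in triplicate.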

[10] = molecular target: T3, Kappa-type opioid receptor; experiment: Agonist activity at human kappa opioid receptor expressed in CHO membrane assessed as stimulation of [35S]GTP-gamma-S binding; assay type: functional, cell membranes; how it was run: as §2
[11] = molecular target: T3, Kappa-type opioid receptor; experiment: Antagonist activity at human kappa opioid receptor expressed in CHO membrane assessed as inhibition of U50488-induced [35S]GTP-gamma-S binding; assay type: functional, cell membranes; how it was run: as §3

Row | Compound | pKi (Mu-type opioid receptor [1]) | pKi [2] | pKi [3] | Ratio Ki [4] | Ratio Ki [5] | pEC50 [6] | Emax [6] | pIC50 [7] | Imax [7] | pEC50 (Mu-type opioid receptor [8]) | Emax (Mu-type opioid receptor [8]) | Imax (Mu-type opioid receptor [9]) | pEC50 [10] | Emax [10] | Activity [11] | Activity [7] | pIC50 (Mu-type opioid receptor [9]) | pIC50 [11] | Imax [11]
1 | COc1ccc2c(c1)[C@]13CCN(C)[C@H](C2)[C@@H]1Cc1c([nH]c2ccccc12)C3 | 6.47 | 7.46 | 6.41 | 0.9 | 0.1 |  |  |  |  |  |  |  |  |  |  |  |  |  | 
2 | CN1CC[C@]23Cc4[nH]c5ccccc5c4C[C@H]2[C@H]1Cc1ccc(O)cc13 | 7.66 | 9.46 | 7.85 | 1.6 | 0.03 | 9.33 | 23% | 8.82 | 45% |  |  |  |  |  |  |  |  |  | 
3 | CN1CC[C@]23Cc4nc(N)sc4C[C@H]2[C@H]1Cc1ccc(O)cc13 | 9.31 | 8.38 | 8.66 | 0.2 | 2 | 8.08 | 67% |  |  | 6.85 | 42% | 45% | 7.68 | 44% | inactive | inactive |  |  | 
4 | COc1ccc2c(c1)[C@]13CCN(CC4CCC4)[C@H](C2)[C@@H]1Cc1c([nH]c2ccccc12)C3 | 6.48 | 8.06 | 7.05 | 4 | 0.1 | 7.64 | 54% |  |  |  |  |  |  |  |  | inactive |  |  | 
5 | COc1ccc2c(c1)[C@]13CCN(CC4CC4)[C@H](C2)[C@@H]1Cc1c([nH]c2ccccc12)C3 | 8.23 | 8.82 | 8.85 | 4 | 1 | 8.82 | 56% |  |  | 8.77 | 72% | 43% | 7.62 | 68% | inactive | inactive | 6.36 |  | 
6 | Nc1nc2c(s1)C[C@H]1[C@H]3Cc4ccc(O)cc4[C@@]1(CCN3CC1CC1)C2 |  | 9.64 | 10.15 |  |  | 9.77 | 49% |  |  |  |  |  | 9.47 | 37% | inactive | inactive |  |  | 
7 | Oc1ccc2c(c1)[C@]13CCN(CC4CCC4)[C@H](C2)[C@@H]1Cc1c([nH]c2ccccc12)C3 | 8.41 | 9.77 | 9.00 | 4 | 0.2 | 9.10 | 37% | 9.22 | 55% | 6.96 | 68% | 23% | 6.72 | 87% | inactive |  |  |  | 
8 | Nc1nc2c(s1)C[C@H]1[C@H]3Cc4ccc(O)cc4[C@@]1(CCN3CC1CCC1)C2 | 9.43 | 8.96 | 9.85 | 3 | 8 | 8.60 | 51% |  |  | 8.59 | 33% | 68% | 8.59 | 40% |  | inactive | 7.59 | 7.03 | 44%
9 | Oc1ccc2c(c1)[C@]13CCN(CC4CC4)[C@H](C2)[C@@H]1Cc1c([nH]c2ccccc12)C3 | 8.96 | 9.72 | 9.19 | 2 | 0.3 | 9.80 | 22% | 8.92 | 73% | 7.04 | 47% | 84% | 7.21 | 67% |  |  | 7.92 | 7.77 | 49%
